ChEMBL document CHEMBL4229550, “An antimycobacterial pleuromutilin analogue effective against dormant bacilli” (Bioorg Med Chem, 2018)
In brackets after ≈: the same amount, converted by molar mass. Activity calls are given as the source filed them. The calls are words filed in the database; no cut-off is given here.

Experiments:
Staphylococcus aureus [1] = experiment: Antibacterial activity against Staphylococcus aureus incubated for 24 hrs under aerobic condition by MABA; assay type: functional; conditions: read-out: MIC100
Procedure, shortened: (§1)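 Resazurin was then added from a 0.08% stock for 1 h. MIC100 was the lowest concentration where the dye stayed blue (pink means growth). Absorbance was also read at 570 and 600 nm.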

[2] = test system: Mycolicibacterium smegmatis; experiment: Antibacterial activity against Mycobacterium smegmatis; assay type: functional
[3] = test system: Mycobacterium tuberculosis; experiment: Antibacterial activity against replicating Mycobacterium tuberculosis H37Rv incubated for 15 days under aerobic condition by MABA; assay type: functional; conditions: 360 h, read-out: MIC100
Procedure, shortened: (§2)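 Mtb H37Rv grown in 7H9/OADC at 37 °C with shaking to OD600 0.5. The 0.5-OD culture is exposed aerobically to serial dilutions for 15 days at 37 °C. Resazurin (0.02% stock) is then added for 4 h at 37 °C with shaking.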

[4] = Selectivity index, ratio of IC50 for African green monkey Vero cells to MIC100 for replicating Mycobacterium tuberculosis H37Rv by MABA; assay type: toxicity; conditions: read-out: Selectivity Index
Procedure, shortened: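 Vero cells are cultured in EMEM with 10% FBS and exposed for 72 h to 0.78–200 µg/mL. Medium is switched to phenol-red-free EMEM, MTT is added, and formazan is read at 570 nm to give IC50. The selectivity index is Vero IC50 divided by the MABA MIC.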

Escherichia coli [5] = experiment: Inhibition of protein translation/transcription in Escherichia coli S30 cell extract at 0.1 ug/ml using circular DNA with pBESTluc after 60 mins by luciferase reporter gene assay; assay type: functional
Procedure, shortened: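 Coupled transcription/translation used E. coli S30 extract, amino acid mix and premix, with the pBESTluc template carrying firefly luciferase under the tac promoter. Compounds were added in DMSO and reactions were started with DNA. Incubation was 60 min at 37 °C, stopped on ice, and luciferase was read after adding assay substrate.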

[6] = Half life in Sprague-Dawley rat liver microsomes at 500 ng/ml preincubated for 5 mins followed by NADPH addition by C-MS/MS analysis; assay type: ADME, microsome
[7] = test system: Mycobacterium tuberculosis; experiment: Bactericidal activity against replicating Mycobacterium tuberculosis H37Rv incubated for 15 days under aerobic condition by MABA; assay type: functional; conditions: 360 h; procedure, shortened: as §2
[8] = test system: Mycolicibacterium smegmatis; experiment: Antibacterial activity against Mycobacterium smegmatis ATCC 607 incubated for 48 hrs under aerobic condition by MABA; assay type: functional; conditions: ATCC 607, 48 h, read-out: MIC100
Procedure, shortened: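 Mid-log culture at OD 0.5 was incubated with serial dilutions aerobically at 37 °C for 48 h. Resazurin was then added from a 0.08% stock for 1 h. MIC100 was the lowest concentration that stayed blue; absorbance was also read at 570/600 nm.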

[9] = test system: Mycolicibacterium smegmatis; experiment: Bactericidal activity against Mycobacterium smegmatis ATCC 607 incubated for 48 hrs under aerobic condition by MABA; assay type: functional; conditions: ATCC 607, 48 h
Staphylococcus aureus [10] = experiment: Bactericidal activity against Staphylococcus aureus incubated for 24 hrs under aerobic condition by MABA; assay type: functional
Staphylococcus aureus [11] = experiment: Antibacterial activity against Staphylococcus aureus ATCC 25923 incubated for 24 hrs under aerobic condition by MABA; assay type: functional; conditions: ATCC 25923, 24 h, read-out: MIC100
Procedure, shortened: (§3)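 Mid-log cultures at OD 0.5 were exposed to serial dilutions under aerobic conditions at 37 °C for 24 h. Resazurin was then added from a 0.08% stock for 1 h. MIC100 was the lowest concentration where the dye stayed blue (pink means growth). Absorbance was also read at 570 and 600 nm.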

Staphylococcus aureus [12] = experiment: Bactericidal activity against Staphylococcus aureus ATCC 25923 incubated for 24 hrs under aerobic condition by MABA; assay type: functional; conditions: ATCC 25923, 24 h
Staphylococcus aureus [13] = experiment: Antibacterial activity against Staphylococcus aureus BAA 2094 incubated for 24 hrs under aerobic condition by MABA; assay type: functional; conditions: BAA 2094, 24 h, read-out: MIC100; procedure, shortened: as §1
Staphylococcus aureus [14] = experiment: Bactericidal activity against Staphylococcus aureus BAA 2094 incubated for 24 hrs under aerobic condition by MABA; assay type: functional; conditions: BAA 2094, 24 h
Staphylococcus aureus [15] = experiment: Antibacterial activity against Staphylococcus aureus BAA 1683 incubated for 24 hrs under aerobic condition by MABA; assay type: functional; conditions: BAA 1683, 24 h, read-out: MIC100; procedure, shortened: as §3
Staphylococcus aureus [16] = experiment: Bactericidal activity against Staphylococcus aureus BAA 1683 incubated for 24 hrs under aerobic condition by MABA; assay type: functional; conditions: BAA 1683, 24 h
Staphylococcus aureus [17] = experiment: Antibacterial activity against Staphylococcus aureus BAA 44 incubated for 24 hrs under aerobic condition by MABA; assay type: functional; conditions: BAA 44, 24 h, read-out: MIC100; procedure, shortened: as §3
Staphylococcus aureus [18] = experiment: Bactericidal activity against Staphylococcus aureus BAA 44 incubated for 24 hrs under aerobic condition by MABA; assay type: functional; conditions: BAA 44, 24 h
Enterococcus faecalis [19] = experiment: Antibacterial activity against Enterococcus faecalis ATCC 349 incubated for 24 hrs under aerobic condition by MABA; assay type: functional; conditions: ATCC 349, 24 h, read-out: MIC100; procedure, shortened: as §3
Enterococcus faecalis [20] = experiment: Bactericidal activity against Enterococcus faecalis ATCC 349 incubated for 24 hrs under aerobic condition by MABA; assay type: functional; conditions: ATCC 349, 24 h
Enterococcus faecalis [21] = experiment: Antibacterial activity against Enterococcus faecalis ATCC 19433 incubated for 24 hrs under aerobic condition by MABA; assay type: functional; conditions: ATCC 19433, 24 h, read-out: MIC100; procedure, shortened: as §3
Enterococcus faecalis [22] = experiment: Bactericidal activity against Enterococcus faecalis ATCC 19433 incubated for 24 hrs under aerobic condition by MABA; assay type: functional; conditions: ATCC 19433, 24 h
Clostridioides difficile = experiment: Bactericidal activity against Clostridium difficile ATCC 700057 incubated for 24 hrs […] by MABA; assay type: functional; conditions: ATCC 700057, 24 h
Streptococcus pneumoniae [23] = experiment: Antibacterial activity against Streptococcus pneumoniae ATCC 6301 incubated for 24 hrs under aerobic condition by MABA; assay type: functional; conditions: ATCC 6301, 24 h, read-out: MIC100; procedure, shortened: as §3
Streptococcus pneumoniae [24] = experiment: Bactericidal activity against Streptococcus pneumoniae ATCC 6301 incubated for 24 hrs under aerobic condition by MABA; assay type: functional; conditions: ATCC 6301, 24 h
Klebsiella pneumoniae [25] = experiment: Antibacterial activity against Klebsiella pneumoniae ATCC 12019 incubated for 24 hrs under aerobic condition by MABA; assay type: functional; conditions: ATCC 12019, 24 h, read-out: MIC100; procedure, shortened: as §3
Klebsiella pneumoniae [26] = experiment: Bactericidal activity against Klebsiella pneumoniae ATCC 12019 incubated for 24 hrs under aerobic condition by MABA; assay type: functional; conditions: ATCC 12019, 24 h
Acinetobacter baumannii [27] = experiment: Antibacterial activity against Acinetobacter baumannii ATCC 19606 incubated for 24 hrs under aerobic condition by MABA; assay type: functional; conditions: ATCC 19606 = CIP 70.34 = JCM 6841, 24 h, read-out: MIC100; procedure, shortened: as §3
Acinetobacter baumannii [28] = experiment: Bactericidal activity against Acinetobacter baumannii ATCC 19606 incubated for 24 hrs under aerobic condition by MABA; assay type: functional; conditions: ATCC 19606 = CIP 70.34 = JCM 6841, 24 h
Escherichia coli [29] = experiment: Antibacterial activity against Escherichia coli ATCC 10798 incubated for 24 hrs under aerobic condition by MABA; assay type: functional; conditions: ATCC 10798, 24 h, read-out: MIC100; procedure, shortened: as §3
Escherichia coli [30] = experiment: Bactericidal activity against Escherichia coli ATCC 10798 incubated for 24 hrs under aerobic condition by MABA; assay type: functional; conditions: ATCC 10798, 24 h
Streptococcus salivarius [31] = experiment: Antibacterial activity against Streptococcus salivarius […] incubated for 24 hrs under aerobic condition by MABA; assay type: functional; conditions: read-out: MIC100; procedure, shortened: as §1
Streptococcus salivarius [32] = experiment: Bactericidal activity against Streptococcus salivarius ATCC 6301 incubated for 24 hrs under aerobic condition by MABA; assay type: functional; conditions: ATCC 6301, 24 h
Bacillus subtilis [33] = experiment: Antibacterial activity against Bacillus subtilis ATCC 6051 incubated for 24 hrs under aerobic condition by MABA; assay type: functional; conditions: ATCC 6051, 24 h, read-out: MIC100; procedure, shortened: as §3
Bacillus subtilis [34] = experiment: Bactericidal activity against Bacillus subtilis ATCC 6051 incubated for 24 hrs under aerobic condition by MABA; assay type: functional; conditions: ATCC 6051, 24 h

## C=C[C@]1(C)C[C@@H](OC(=O)CSC(C)(C)CNC(=O)[C@H](N)C(C)C)[C@]2(C)[C@H](C)CC[C@]3(CCC(=O)[C@H]32)[C@@H](C)[C@@H]1O [VALNEMULIN]
Staphylococcus aureus [1]
  MIC: 0.4 µg/mL (≈ 0.708 µM)
[2]
  MIC: 8 to 16 µg/mL (≈ 14.2 to 28.3 µM)
[3]
  MIC: 3.13 µg/mL (≈ 5.54 µM)
[4]
  selectivity ratio: 4.79
Escherichia coli [5]
  inhibition: Active
[6]
  t1/2: 10 min
[7]
  MBC: 6.25 µg/mL (≈ 11.1 µM)
[8]
  MIC: 12.5 µg/mL (≈ 22.1 µM)
[9]
  MBC: 25 µg/mL (≈ 44.3 µM)
Staphylococcus aureus [10]
  MBC: 0.8 µg/mL (≈ 1.42 µM)
Staphylococcus aureus [11]
  MIC: > 25 µg/mL
Staphylococcus aureus [12]
  MBC: > 25 µg/mL
Staphylococcus aureus [13]
  MIC: > 25 µg/mL
Staphylococcus aureus [14]
  MBC: > 25 µg/mL
Staphylococcus aureus [15]
  MIC: > 25 µg/mL
Staphylococcus aureus [16]
  MBC: > 25 µg/mL
Staphylococcus aureus [17]
  MIC: > 25 µg/mL
Staphylococcus aureus [18]
  MBC: > 25 µg/mL
Enterococcus faecalis [19]
  MIC: > 25 µg/mL
Enterococcus faecalis [20]
  MBC: > 25 µg/mL
Enterococcus faecalis [21]
  MIC: 6.25 µg/mL (≈ 11.1 µM)
Enterococcus faecalis [22]
  MBC: 12.5 µg/mL (≈ 22.1 µM)
Clostridioides difficile
  MBC: 1.56 µg/mL (≈ 2.76 µM)
Streptococcus pneumoniae [23]
  MIC: 12.5 µg/mL (≈ 22.1 µM)
Streptococcus pneumoniae [24]
  MBC: > 25 µg/mL
Klebsiella pneumoniae [25]
  MIC: 12.5 µg/mL (≈ 22.1 µM)
Klebsiella pneumoniae [26]
  MBC: 25 µg/mL (≈ 44.3 µM)
Acinetobacter baumannii [27]
  MIC: 4.69 µg/mL (≈ 8.3 µM)
Acinetobacter baumannii [28]
  MBC: 6.25 µg/mL (≈ 11.1 µM)
Escherichia coli [29]
  MIC: 12.5 µg/mL (≈ 22.1 µM)
Escherichia coli [30]
  MBC: > 25 µg/mL
Streptococcus salivarius [31]
  MIC: 0.4 µg/mL (≈ 0.708 µM)
Streptococcus salivarius [32]
  MBC: > 25 µg/mL
Bacillus subtilis [33]
  MIC: 12.5 µg/mL (≈ 22.1 µM)
Bacillus subtilis [34]
  MBC: 25 µg/mL (≈ 44.3 µM)
